According to publication PMC10883201 (Nature, 2023):
Converted amounts (≈) assume the structure as drawn.

How the values were obtained:
C. albicans SN250 = experiment: Erg extraction experiment; type: cell-based, Candida albicans; conditions: C. albicans SN250, compound at 5 μM
[1] = ITC, Erg-containing LUVs; AmB–Erg binding data reported earlier; cited from earlier work
[2] = Solution stability in PBS buffer; type: physicochemical; conditions: PBS buffer at pH 6
H9c2 myocardial cells = experiment: Cell viability assay; type: cell-based, rat; conditions: up to highest concentration tested 50 μM
Summary of the method: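 Rat myocardial cells maintained in complete DMEM with FBS, Pen-Strep and non-essential amino acids, 37 °C, 5% CO2. After trypsinization, cells at 5 × 10^5 cells ml−1 were seeded at […] and rested 3 h. Compound was given at 0.5–50 μM final (1% DMSO) for 24 h, with DMSO and puromycin controls. alamarBlue was added 3 h, then fluorescence read at 537/585 nm. Triplicate; mean of three experiments.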

[3] = ITC with Erg-containing large unilamellar vesicles; type: binding; conditions: ITC heat exchange
[4] = test system: primary human renal proximal tubule epithelial cells; experiment: Cell viability assay; type: cell-based; conditions: up to highest concentration tested 50 μM
[5] = ITC with Chol-containing large unilamellar vesicles; type: binding; conditions: ITC heat exchange
HepG2 liver cells = experiment: Cell viability assay; type: cell-based, human; conditions: up to highest concentration tested 50 μM
Summary of the method: (§1)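 Cells grown in complete MEM with FBS, Pen-Strep and non-essential amino acids at 37 °C, 5% CO2. Trypsinized cells were adjusted to 5 × 10^5 cells ml−1, seeded at 10^4 cells per well, and held 3 h at 37 °C. Compound was then added at 0.5–50 μM final in 1% DMSO, with DMSO and puromycin controls, for 24 h. alamarBlue was read after 3 h (ex 537/em 585 nm). Triplicate; average of three experiments.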

human red blood cells = experiment: Red blood cell lysis / permeabilization; type: cell-based; conditions: up to highest concentration tested 500 μM
[6] = Renal toxicity in mice, 24 h post single IV dose; type: in vivo, female CD-1 mice
Candida krusei = experiment: MIC assay; type: cell-based
Aspergillus fumigatus 91 = experiment: MIC assay; type: cell-based
K562 cells = experiment: Cell viability assay; type: cell-based, human; conditions: up to highest concentration tested 50 μM
Summary of the method: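 Suspension cells grown in complete IMDM with FBS and Pen-Strep at 37 °C, 5% CO2. Without trypsinization, suspension was adjusted to 12.5 × 10^5 cells ml−1 and held 3 h at 37 °C before compound. Exposure was 0.5–50 μM final in 1% DMSO, with DMSO and puromycin controls, for 24 h. Viability was by alamarBlue fluorescence after 3 h (ex 537/em 585 nm). Triplicate; average of three experiments.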

SH-SY5Y neural cells = experiment: Cell viability assay; type: cell-based, human; conditions: up to highest concentration tested 50 μM
Summary of the method: as §1

Row | SMILES | T50% (time required for 50% Erg extraction) (C. albicans SN250) [h] | ΔΔHErg (ΔHsterol – ΔHsterol-free) [1] [µcal] | solution stability [2] | toxicity (H9c2 myocardial cells) | Erg binding [3] | toxicity [4] | Chol binding [5] | toxicity (HepG2 liver cells) | toxicity (human red blood cells) | kidney injury biomarkers ([6]; 24 h after single IV 45 mg/kg dose) | renal biomarkers ([6]; doses of ≥45 mg kg^−1, single IV, 24 h, 1:2 deoxycholate formulation) | MIC (Candida krusei) [µM] | MIC (Aspergillus fumigatus 91) [µM] | toxicity (K562 cells) | toxicity (SH-SY5Y neural cells)
1 | C[C@@H]1[C@H](O)[C@@H](C)/C=C/C=C/C=C/C=C/C=C/C=C/C=C/[C@H](O[C@@H]2O[C@H](C)[C@@H](O)[C@H](N)[C@@H]2O)C[C@@H]2O[C@](O)(C[C@@H](O)C[C@@H](O)[C@H](O)CC[C@@H](O)C[C@@H](O)CC(=O)O[C@H]1C)C[C@H](O)[C@H]2C(=O)O [AmB, amphotericin B, reference compound] | 0.92 | -42.4 ± 11.2 | – | – | – | – | – | – | – | – | – | – | – | – | –
2 | CC1C=CC=CC=CC=CC=CC=CC=CC(OC2CC(N)C(O)C(C)O2)CC2OC(O)(CC(O)CC(O)C(O)CCC(O)CC(O)CC(=O)OC(C)C(C)C1O)CC(O)C2C(=O)O (stereo not shown) [C2′deOAmB] | – | – | unstable | – | – | – | – | – | – | – | – | – | – | – | –
3 | C[C@@H]1[C@H](O)[C@@H](C)/C=C/C=C/C=C/C=C/C=C/C=C/C=C/[C@H](O[C@@H]2O[C@H](C)[C@@H](O)[C@H](N)[C@H]2O)C[C@@H]2O[C@](O)(C[C@@H](O)C[C@@H](O)[C@H](O)CC[C@@H](O)C[C@@H](O)CC(=O)O[C@H]1C)C[C@H](O)[C@H]2C(=O)O [C2′epiAmB] | 2.75 | – | – | no toxicity | retained, albeit diminished, capacity to bind Erg | no toxicity | no binding | no toxicity | no toxicity | do not elevate kidney injury biomarkers | no elevation of renal biomarkers | 1 (≈ 0.924 µg/mL) | > 32 | no toxicity | no toxicity
